Measurements published in PMC11969444 (RSC Advances, 2025).

Tests used:
[1] = tested on: PGLT-induced diabetic rats; assay: Blood glucose level in PGLT-induced diabetes; assay type: in vivo
Outline: (§1)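 Rats were given PGLT to induce diabetes and treated with test compounds for 28 days. Blood glucose and body weight were recorded on days 1, 7, 14, 21 and 28. Serum was assayed for TG, total CH, LDL, HDL, SGOT, SGPT and ALP. Groups were normal control, diabetic control and treated, n = 8 per group, shown as mean ± SEM. Treated groups were compared with diabetic control by one-way ANOVA with Dunnett's post hoc test.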

Effect on body weights = assay type: in vivo, rats
Outline: as §1

[2] = tested on: PGLT-induced diabetic rats; assay: Serum hepatic marker enzymes; assay type: in vivo; conditions: 10 mg kg^−1, serum
Outline: as §1

[3] = tested on: PGLT-induced diabetic rats; assay: Antihyperlipidemic effects; assay type: in vivo; conditions: 10 mg kg^−1, 28 days
Outline: as §1

β-glucosidase = assay: In vitro β-glucosidase inhibitory assay; assay type: biochemical; conditions: read-out: β-Glucosidase IC50 ± SEM; mean ± standard error of the mean
Outline: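 β-Glucosidase solution (0.5 U mL−1) was preincubated with test compound at varying concentrations in 0.1 M phosphate buffer, pH 6.9, at 37 °C for 15 min. The reaction was started with 5 mM p-nitrophenyl-β-D-glucopyranoside solution in the same buffer and run at 37 °C for 15 min. It was stopped with 0.2 M sodium carbonate and read at 405 nm. Controls were a sample-free reaction and an enzyme-free blank.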

IC50 (β-glucosidase)	SMILES	Blood glucose level ([1]; 10 mg kg^−1, 1st day)	Blood glucose level ([1]; 10 mg kg^−1, 7th day)	Blood glucose level ([1]; 10 mg kg^−1, 14th day)	Blood glucose level ([1]; 10 mg kg^−1, 21st day)	Blood glucose level ([1]; 10 mg kg^−1, 28th day, listed as p-Nitrophenyl-β-D-glucopyranoside (PGLT))	Blood glucose level ([1]; 10 mg kg^−1, 28th day, listed as p-nitrophenyl-β-D-glucopyranoside (PGLT))	Body weight (Effect on body weights; 10 mg kg^−1, 1st day)	Body weight (Effect on body weights; 10 mg kg^−1, 7th day)	Body weight (Effect on body weights; 10 mg kg^−1, 14th day)	Body weight (Effect on body weights; 10 mg kg^−1, 21st day)	Body weight (Effect on body weights; 10 mg kg^−1, 28th day)	weight loss (Effect on body weights; day 1 to day 28, PGLT-treated group)	ALP [2]	SGOT [2]	SGPT [2]	HDL [3]	LDL [3]	TG [3]	Total CH [3]
–	O=[N+]([O-])c1ccc(O[C@@H]2O[C@H](CO)[C@@H](O)[C@H](O)[C@H]2O)cc1 [PGLT, p-nitrophenyl-β-D-glucopyranoside]	402.22 ± 4.97 mg per dL	229.56 ± 4.80 mg per dL	154.06 ± 4.59 mg per dL	119.70 ± 4.87 mg per dL	102.27 ± 4.31 mg per dL	102.27 ± 4.31 mg per dL	20.16 ± 1.71	19.88 ± 1.81	20.01 ± 1.61	19.70 ± 1.69	19.66 ± 1.51	2.48%	171.04 ± 3.91 IU	21.39 ± 1.79 IU	21.17 ± 1.88 IU	55.72 ± 2.01 mg/dL	87.58 ± 2.96 mg/dL	96.36 ± 4.51 mg/dL	104.73 ± 4.83 mg/dL
